HTR2A ag: activates the mouse 5-HT2A serotonin receptor; activation, % at 7.6 µM; AID 624169; P35363; 0.66% of 360,000 active; CHO-K1 mHTR2A beta-arrestin complementation, luminescence; percent of 30 µM serotonin response;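 active = activation above a run cutoff, the mean activation of all tested compounds plus 3 SD, cut at about 14% in these data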;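 also: 0% = plate median of compound wells and 100% = 30 µM serotonin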
MC4R antag cAMP: blocks human MC4R cAMP signaling; MC4R-expressing cells, MTII-stimulated cAMP, LANCE TR-FRET; P32245; inhibition, % at 6.5 µM; 0.48% of 360,000 active;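 active = inhibition above its plate's cutoff, the mean of tested wells on that plate plus 3 SD, cut at about 29% in these data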;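 also: 0% = Melanotan II alone and 100% = Melanotan II plus saturating MCL0020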
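System – human MC4R-expressing U2OS cells · Also added – Melanotan II · Dosing – one concentration, 6.5 µM nominal · Timing – 30-min compound, 1-h challenge, 1-h detection, room temperature · Measured by – Eu-cAMP/anti-cAMP TR-FRET, emission 671 nm · Replicates – singlicate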
Lipid droplet: hepatic lipid droplet formation modulation. AML12 mouse hepatocytes, oleate lipid droplets, BODIPY imaging. inhibition, % at 6.5 µM. 0.4% of 240,000 active;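 active = lipid droplet intensity inhibited by at least 50%, with more than 500 cells counted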
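Assay system: AML12 hepatocytes (mouse); Probe or stimulus: oleic acid at 100 µM to induce lipid droplet formation; Dosing: compound at 6.5 µM only; Schedule: compound with oleate, overnight; Detection: fluorescence imaging, 20x objective, two fields per well; Measure: % inhibition of lipid droplet signal.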
PREPL inh: inhibitors of human prolyl oligopeptidase-like enzyme PREPL | recombinant PREPL, fluorescence polarization activity-based probe | inhibition, % at 5.96 µM | 0.68% of 320,000 active | AID 2751; in the data active = inhibition above about 43%;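 also: 0% = enzyme with DMSO and 100% = wells lacking enzyme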
Target sequence (Q4J6C6 whole entry, looked up): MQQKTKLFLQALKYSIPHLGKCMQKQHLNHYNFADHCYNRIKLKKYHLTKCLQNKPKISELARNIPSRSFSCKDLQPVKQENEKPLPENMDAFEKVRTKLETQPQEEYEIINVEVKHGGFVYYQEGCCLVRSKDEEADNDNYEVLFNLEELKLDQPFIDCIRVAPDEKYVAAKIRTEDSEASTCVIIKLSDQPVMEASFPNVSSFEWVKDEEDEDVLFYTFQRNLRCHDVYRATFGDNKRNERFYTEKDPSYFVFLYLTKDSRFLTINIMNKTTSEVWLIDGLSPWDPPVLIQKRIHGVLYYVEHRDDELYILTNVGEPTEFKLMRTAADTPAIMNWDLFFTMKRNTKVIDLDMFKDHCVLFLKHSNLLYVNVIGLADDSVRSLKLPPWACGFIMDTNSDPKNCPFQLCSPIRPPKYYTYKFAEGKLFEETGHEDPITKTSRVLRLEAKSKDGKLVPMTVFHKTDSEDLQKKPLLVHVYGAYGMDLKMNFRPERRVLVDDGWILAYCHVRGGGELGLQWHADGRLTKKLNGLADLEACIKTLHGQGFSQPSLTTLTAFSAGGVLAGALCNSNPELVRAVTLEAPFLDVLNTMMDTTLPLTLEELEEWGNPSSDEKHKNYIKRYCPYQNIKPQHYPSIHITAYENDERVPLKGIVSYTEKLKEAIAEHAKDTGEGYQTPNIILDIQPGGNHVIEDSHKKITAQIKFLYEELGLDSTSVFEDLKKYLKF
MC4R barr agon: human MC4R agonism via beta-arrestin | P32245 | U2OS MC4R beta-arrestin complementation, luminescence; percent of melanotan II response, DMSO zero | activation, % at 8.9 µM | 0.98% of 360,000 active | AID 540308;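 active = activation above a per-plate cutoff, the mean activation of sample wells on that plate plus 3 SD, cut at about 8% in these data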
NTR1 agonist: activates human neurotensin receptor 1. activation, % at 20 µM. 0.17% of 330,000 active. NTR1-U2OS beta-arrestin-GFP spot imaging, agonist mode. P30989;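 active = activation at or above 40% of the spot to cytoplasm intensity ratio, with at least 20 cells analyzed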;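 also: 0% = DMSO without peptide and 100% = 100 nM NTR1 peptide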
MC4R barr conf: human MC4R beta-arrestin agonism confirmation; U2OS MC4R beta-arrestin recruitment, luminescence; scaled DMSO 0%, Melanotan II 100%; activation, % at 8.9 µM; shares compounds with MC4R barr agon; 31% of 2,400 active;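 active = mean activation across replicates above the hit cutoff set in the earlier primary screen, cut at about 8% in these data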
MOR DOR agonist: activates mu-delta opioid heterodimer, MC4R agonist counter-screen | shares compounds with MC4R barr agon | U2OS PathHunter beta-arrestin, beta-gal luminescence; percent of deltorphin B response, DMSO zero | activation, % at 9.2 µM | 5.8% of 2,400 active | AID 602194;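 active = mean activation across replicates exceeds the hit threshold derived in the earlier primary screen, cut at about 18% in these data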;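 also: 100% = deltorphin B at 0.9 µM final and 0% = DMSO alone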
Numbers without * were called inactive; / = not tested or not shown. This is a sample that favours compounds with a hit; in the whole collection about 2.7% have one here.

SMILES	HTR2A ag	MC4R antag cAMP	Lipid droplet	PREPL inh	MC4R barr agon	NTR1 agonist	MC4R barr conf	MOR DOR agonist
COc1cccc(Nc2nc(C(N)COCc3ccccc3)cs2)n1 (stereo unspecified)	2	5	/	/	3	/	/	/
O=C(/C=C/NNC(=O)c1ccccc1)c1ccc([N+](=O)[O-])cc1	-1	24	-4	29	-3	-1	/	/
Cc1ccc(C(N)=Nc2ccccc2)cc1	-4	17	3	-6	-3	1	/	/
CCc1nnc(NC(=S)Nc2ccccc2)s1	-3	3	-15	4	-1	1	/	/
Cc1ccc(C(=O)OCC(=O)Nc2cc(C(C)(C)C)no2)c(C)c1	10	18	/	23	9.9*	5	7	10
COc1ccc2nc(NC(=O)CC3Oc4ccccc4NC3=O)sc2c1 (stereo unspecified)	1	26	0	-6	2	1	/	/
Cc1ccnc(NC(=O)C2CCN(S(=O)(=O)c3ccc(Cl)c(C(F)(F)F)c3)CC2)c1	10	5	/	3	7	1	/	/
Cc1nc2sccn2c(=O)c1S(=O)(=O)N1CCN(c2cccc(Cl)c2)CC1	-3	-9	-1	7	2	0	/	/
Cc1cc(C)nc(Nc2nc(C(N)Cc3ccc(C(F)(F)F)cc3)cs2)n1 (stereo unspecified)	10	-7	/	/	10*	/	26*	10
COc1cccc(Nc2nc(C(N)CCc3ccccc3)cs2)n1 (stereo unspecified)	5	-22	/	/	16*	/	12*	13
CCOc1ccc(C2C(C(N)=O)=C(C)Nc3ncnn32)cc1OC (stereo unspecified)	7	2	0	12	-1	1	/	/
O=C1OC(c2ccccc2)(c2ccc(O)cc2)c2ccccc21 (stereo unspecified)	-4	4	/	/	55*	/	48*	4
Cc1ccc(SCC(=O)Nc2ccc(-c3nnc(-c4ccco4)o3)cc2)cc1	-1	10	/	-15	18*	1	9.1*	7
COc1cccc(CNC(=O)COC(=O)c2ccc(-c3ccc(O)cc3)cc2)c1	-6	-9	/	/	-2	/	/	/
CC1=C(C(=O)N2CCCCCC2)CC(CC(=O)NC(c2ccccc2)c2ccccc2)C(=O)N1Cc1ccccc1 (stereo unspecified)	2	/	/	/	/	/	/	/
CNC(=S)N/N=C/c1c(C)nn(-c2cccc(Cl)c2)c1Cl	2	-1	23	13	22*	3	3	5
COC(=O)c1ccc(CSc2nnc(NC(=O)c3cc4c(s3)CCCC4)s2)cc1	0	7	3	0	18*	0	0	2
COc1cccc(C2(c3cccc(OC)c3)CC2C(=O)Nc2cccc3ccccc23)c1 (stereo unspecified)	-4	10	29	5	9.6*	3	1	4
CCOC(=O)C(=Cc1c[nH]c2ccc(S(=O)(=O)N(C)C)cc12)C(=O)OCC	5	-53	-1	-4	0	7	/	/
CCOc1ccc(OCCC(=O)OCC(=O)N(CC)c2c(N)n(Cc3ccccc3)c(=O)[nH]c2=O)cc1	1	4	/	/	-1	/	/	/
COc1cccc(Nc2nnc(SCN3C(=O)c4ccccc4C3=O)s2)c1	-2	11	-10	-3	14*	6	-1	3
CCNC(=O)c1c(NC(=O)C2COc3ccccc3O2)sc2c1CCCC2 (stereo unspecified)	-2	0	-15	1	3	4	/	/
COc1ccc(NC(=O)c2cccc3c(Br)cccc23)cc1	-9	5	0	-3	12*	2	-2	5
CCC(C)c1ccc(C2C3=C(Nc4nc(N)[nH]c(=O)c42)c2ccccc2C3=O)cc1 (stereo unspecified)	-3	-16	1	1	10*	12	-2	1
Cc1sc2nc(C)n(/N=C/c3ccccc3O)c(=O)c2c1C	6	5	3	10	13*	3	3	3
SMILES	HTR2A ag	MC4R antag cAMP	Lipid droplet	PREPL inh	MC4R barr agon	NTR1 agonist	MC4R barr conf	MOR DOR agonist
CCC(NC(=O)CCc1nnc(-c2cc(C)on2)o1)C12CC3CC(CC(C3)C1)C2 (stereo unspecified)	-3	15	-2	16	0	0	/	/
COc1ccc(S(=O)(=O)N2CCC3(CC2)OCCN3S(=O)(=O)c2ccc(C)cc2)cc1OC	-3	13	/	10	0	2	/	/
CC1=CC(C)(C)N2C(=O)C3(C(C#N)=C(N)Oc4cc(O)ccc43)c3c(C)c(C)cc1c32 (stereo unspecified)	5	25	-8	10	6	28	/	/
CCC(=O)Nc1nnc(SCC(=O)c2ccc3c(c2)Cc2ccccc2-3)s1	1	7	/	-3	18*	0	3	4
Cc1ccc(-c2nnc(SCC(=O)Nc3ccc4c(c3)oc3ccccc34)n2C)c(Cl)c1	-1	-6	/	-9	0	15	/	/
CC(C)(C)C1CCC(C(=O)Nc2ccccc2)CC1 (stereo unspecified)	0	-5	14	1	10*	2	2	6
NC(Cc1ccc(C(F)(F)F)cc1)c1csc(Nc2nccc(C(F)(F)F)n2)n1 (stereo unspecified)	8	4	/	/	15*	/	17*	7
CC(C)(C)c1ccccc1NC(=O)Nc1nc(C(N)Cc2ccc(F)cc2)cs1 (stereo unspecified)	1	7	/	/	11*	/	8	13
Cc1cc(-n2c(SCC(=O)NCc3cccs3)nc3n[nH]c(C)c3c2=N)ccc1Cl	6	17	/	9	13*	6	5	7
O=C1CCC(C(=O)O)(c2ccccc2)C1 (stereo unspecified)	/	/	/	-14	/	0	/	/
Cc1ccc(C(OCC(O)CNCc2ccc(F)cc2)c2ccccc2)cc1 (stereo unspecified)	-11	7	/	-16	14*	33	24*	14
Cc1[nH]c2ccc(-c3nnc(SCC(=O)c4ccccc4F)o3)cc2c1C	-1	16	/	4	10*	7	1	4
Cc1cc(C)c(C2=CC(=O)C[C@H](c3ccc4c(c3)OCO4)C2)c(C)c1	2	6	/	17	0	6	/	/
CCOc1ccc(CNc2ccc(N3CCN(Cc4ccccc4)CC3)cc2)cc1	-8	6	-1	17	2	1	/	/
Cc1ccc(C2CC(=O)NC(SCCC(C)C)=C2C#N)cc1 (stereo unspecified)	-4	5	/	9	9.6*	2	2	4
Cc1ccc(C(C)C)c(OCC(=O)OCC(=O)NC2CCS(=O)(=O)C2)c1 (stereo unspecified)	5	0	/	5	0	1	/	/
COc1ccc2sc(N(CCCN(C)C)C(=O)c3nc4ccccc4s3)nc2c1	-2	-10	12	12	12*	-1	8.3*	10

Source: PubChem BioAssay (several laboratories)
